ChEMBL document CHEMBL5724801, “EUbOPEN Chemogenomics Library - Multiplex” (2024)
Where “and” joins values, the source holds several entries; their conditions need not be identical. Identical values can stand only once.

How the values were obtained:
U2OS = assay: Multiplex assay against U2OS; assay type: toxicity, cell-based; conditions: human
In short: (§1)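 Four dyes were applied at seeding to live cells: Hoechst33342, BioTracker Green Microtubule Cytoskeleton Dye, MitoTracker Red and Annexin V Alexa Fluor 680. Imaging after compound addition used a CQ1 microscope at 37°C and 5% CO2. CellPathfinder machine-learning gating then sorted cells into Hoechst high-intensity objects or normal cells, normal cells into healthy, pyknosed or fragmented nuclei, and pyknosed cells into mitotic or apoptotic, with tubulin, mitochondrial-mass and membrane-permeability phenotypes given as per cents of healthy-nucleus cells.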

Fibroblast = assay: Multiplex assay against human fibroblast; assay type: toxicity, cell-based; in short: as §1
[1] = 24 h, 10 µM, compound concentration 10 uM
[2] = 48 h, 1 µM, compound concentration 1 uM
[3] = 48 h, 10 µM, compound concentration 10 uM
[4] = 12 h, 1 µM, compound concentration 1 uM
[5] = 12 h, 10 µM, compound concentration 10 uM
[6] = 24 h, 1 µM, compound concentration 1 uM

O=C(Nc1ccccc1Cl)c1cnc2ccc(C3CCNCC3)cn12.O=C(O)C(=O)O
Population Fragmented Nuclei (%) (U2OS; [1]): 3.44% and 5.18% | Population Healthy Nuclei (%) (U2OS; [1]): 75.51% and 63.75% | Population Hoechst High Intensity Objects (%) (U2OS; [1]): 0.2% and 0.4% | Population Membrane Permeable-Phenotype (%) (U2OS; [1]): 2.14% and 8.12% | Population Mitochondria Different-Phenotype (%) (U2OS; [1]): 0.8% and 10.62% | Population Mitotic Cells (%) (U2OS; [1]): 50% and 57.69% | Population Normal (%) (U2OS; [1]): 99.8% and 99.6% | Population Pyknosed Nuclei (%) (U2OS; [1]): 21.05% and 31.08% | Population Tubulin-Different-Phenotype (%) (U2OS; [1]): 4.02% and 2.5% | Total Cell Count (U2OS; [1]): 495 and 252 | Population Apoptotic (%) (U2OS; [2]): 50.86% and 56.25% | Population Fragmented Nuclei (%) (U2OS; [2]): 4.49% and 3.81% | Population Healthy Nuclei (%) (U2OS; [2]): 84.2% and 83.11% | Population Hoechst High Intensity Objects (%) (U2OS; [2]): 0% and 0.27% | Population Membrane Permeable-Phenotype (%) (U2OS; [2]): 2.09% and 5.57% | Population Mitochondria Different-Phenotype (%) (U2OS; [2]): 0% and 0.98% | Population Mitotic Cells (%) (U2OS; [2]): 49.14% and 43.75% | Population Normal (%) (U2OS; [2]): 100% and 99.73% | Population Pyknosed Nuclei (%) (U2OS; [2]): 11.32% and 13.08% | Population Tubulin-Different-Phenotype (%) (U2OS; [2]): 0.93% and 2.3% | Total Cell Count (U2OS; [2]): 1025 and 368 | Population Apoptotic (%) (U2OS; [3]): 54.92% and 58.04% | Population Fragmented Nuclei (%) (U2OS; [3]): 4.59% and 4.38% | Population Healthy Nuclei (%) (U2OS; [3]): 68.57% and 60.62% | Population Hoechst High Intensity Objects (%) (U2OS; [3]): 0.96% and 0% | Population Membrane Permeable-Phenotype (%) (U2OS; [3]): 5.07% and 11.34% | Population Mitochondria Different-Phenotype (%) (U2OS; [3]): 0.81% and 4.64% | Population Mitotic Cells (%) (U2OS; [3]): 45.08% and 41.96% | Population Normal (%) (U2OS; [3]): 99.04% and 100% | Population Pyknosed Nuclei (%) (U2OS; [3]): 26.84% and 35% | Population Tubulin-Different-Phenotype (%) (U2OS; [3]): 3.45% and 9.28% | Total Cell Count (U2OS; [3]): 726 and 320 | Population Fragmented Nuclei (%) (Fibroblast; [4]): 12.96% and 7.79% | Population Healthy Nuclei (%) (Fibroblast; [4]): 60.19% and 75.41% | Population Hoechst High Intensity Objects (%) (Fibroblast; [4]): 0% | Population Membrane Permeable-Phenotype (%) (Fibroblast; [4]): 1.54% and 2.72% | Population Mitochondria Different-Phenotype (%) (Fibroblast; [4]): 7.69% and 10.87% | Population Mitotic Cells (%) (Fibroblast; [4]): 93.1% and 73.17% | Population Normal (%) (Fibroblast; [4]): 100% | Population Pyknosed Nuclei (%) (Fibroblast; [4]): 26.85% and 16.8% | Population Tubulin-Different-Phenotype (%) (Fibroblast; [4]): 17.69% and 23.91% | Total Cell Count (Fibroblast; [4]): 216 and 244 | Population Apoptotic (%) (Fibroblast; [5]): 16.33% and 20.48% | Population Healthy Nuclei (%) (Fibroblast; [5]): 62.09% and 63.64% | Population Hoechst High Intensity Objects (%) (Fibroblast; [5]): 0% and 0.43% | Population Membrane Permeable-Phenotype (%) (Fibroblast; [5]): 4.42% and 7.48% | Population Mitochondria Different-Phenotype (%) (Fibroblast; [5]): 17.7% and 21.09% | Population Mitotic Cells (%) (Fibroblast; [5]): 83.67% and 79.52% | Population Normal (%) (Fibroblast; [5]): 100% and 99.57% | Population Pyknosed Nuclei (%) (Fibroblast; [5]): 26.92% and 35.93% | Population Tubulin-Different-Phenotype (%) (Fibroblast; [5]): 40.71% and 57.82% | Total Cell Count (Fibroblast; [5]): 182 and 232 | Population Apoptotic (%) (Fibroblast; [6]): 14.29% and 25.71% | Population Fragmented Nuclei (%) (Fibroblast; [6]): 11.52% and 3.52% | Population Healthy Nuclei (%) (Fibroblast; [6]): 72.35% and 81.06% | Population Hoechst High Intensity Objects (%) (Fibroblast; [6]): 0% | Population Membrane Permeable-Phenotype (%) (Fibroblast; [6]): 4.46% and 3.8% | Population Mitochondria Different-Phenotype (%) (Fibroblast; [6]): 8.92% and 15.22% | Population Mitotic Cells (%) (Fibroblast; [6]): 85.71% and 74.29% | Population Normal (%) (Fibroblast; [6]): 100% | Population Pyknosed Nuclei (%) (Fibroblast; [6]): 16.13% and 15.42% | Population Tubulin-Different-Phenotype (%) (Fibroblast; [6]): 19.75% and 25.54% | Total Cell Count (Fibroblast; [6]): 217 and 227 | Population Apoptotic (%) (Fibroblast; [1]): 35.29% and 37.66% | Population Healthy Nuclei (%) (Fibroblast; [1]): 67.43% and 62.44% | Population Hoechst High Intensity Objects (%) (Fibroblast; [1]): 0% | Population Membrane Permeable-Phenotype (%) (Fibroblast; [1]): 6.78% and 10.53% | Population Mitochondria Different-Phenotype (%) (Fibroblast; [1]): 28.81% and 18.05% | Population Mitotic Cells (%) (Fibroblast; [1]): 64.71% and 62.34% | Population Normal (%) (Fibroblast; [1]): 100% | Population Pyknosed Nuclei (%) (Fibroblast; [1]): 19.43% and 36.15% | Population Tubulin-Different-Phenotype (%) (Fibroblast; [1]): 49.15% and 60.9% | Total Cell Count (Fibroblast; [1]): 175 and 213 | Population Fragmented Nuclei (%) (Fibroblast; [2]): 11.26% and 5.24% | Population Healthy Nuclei (%) (Fibroblast; [2]): 79.73% and 81.22% | Population Hoechst High Intensity Objects (%) (Fibroblast; [2]): 0% | Population Membrane Permeable-Phenotype (%) (Fibroblast; [2]): 2.26% and 5.91% | Population Mitochondria Different-Phenotype (%) (Fibroblast; [2]): 7.91% and 2.15% | Population Mitotic Cells (%) (Fibroblast; [2]): 90% and 64.52% | Population Normal (%) (Fibroblast; [2]): 100% | Population Pyknosed Nuclei (%) (Fibroblast; [2]): 9.01% and 13.54% | Population Tubulin-Different-Phenotype (%) (Fibroblast; [2]): 12.43% and 28.49% | Total Cell Count (Fibroblast; [2]): 222 and 229 | Population Apoptotic (%) (Fibroblast; [3]): 33.33% and 60.38% | Population Fragmented Nuclei (%) (Fibroblast; [3]): 10.9% and 1.94% | Population Healthy Nuclei (%) (Fibroblast; [3]): 75.64% and 63.87% | Population Hoechst High Intensity Objects (%) (Fibroblast; [3]): 0% and 0.64% | Population Mitochondria Different-Phenotype (%) (Fibroblast; [3]): 13.56% and 16.16% | Population Mitotic Cells (%) (Fibroblast; [3]): 66.67% and 39.62% | Population Normal (%) (Fibroblast; [3]): 100% and 99.36% | Population Pyknosed Nuclei (%) (Fibroblast; [3]): 13.46% and 34.19% | Population Tubulin-Different-Phenotype (%) (Fibroblast; [3]): 50.85% and 74.75% | Total Cell Count (Fibroblast; [3]): 156
